Measurements taken from paper PMC7227796 (ACS chemical neuroscience, 2020).
Structures can show the parent of a compound that is named as a salt.

Legend:
[1] = biological target: GluN1/GluN2A NMDA receptor (Rattus norvegicus, UniProt P35439+Q00959); experiment: Two-electrode voltage-clamp recordings, Xenopus oocytes expressing GluN1/GluN2A; assay type: cell-based
Summary of the method: (§1)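 Xenopus oocytes were injected with rat GluN1-1a and GluN2A, 2B, 2C or 2D cRNA at a 1:2 ratio. Two-electrode voltage clamp was run 2–6 days later at room temperature and −40 mV. Bath was 90 NaCl, 1 KCl, 10 HEPES, 0.5 BaCl2, 0.01 EDTA (mM), pH 7.4. Currents were evoked by 1 μM glutamate plus 100 μM glycine, with test compound gravity-perfused. Hill fits gave IC50 per oocyte (5–6 oocytes). Ki was derived by Cheng-Prusoff using earlier glutamate EC50 values.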

[2] = biological target: GluN1/GluN2B NMDA receptor (Rattus norvegicus, UniProt P35439+Q00960); experiment: Two-electrode voltage-clamp recordings, Xenopus oocytes expressing GluN1/GluN2B; assay type: cell-based
Sequence of GluN1/GluN2B NMDA receptor (Q00960 27-1482, other chains not shown): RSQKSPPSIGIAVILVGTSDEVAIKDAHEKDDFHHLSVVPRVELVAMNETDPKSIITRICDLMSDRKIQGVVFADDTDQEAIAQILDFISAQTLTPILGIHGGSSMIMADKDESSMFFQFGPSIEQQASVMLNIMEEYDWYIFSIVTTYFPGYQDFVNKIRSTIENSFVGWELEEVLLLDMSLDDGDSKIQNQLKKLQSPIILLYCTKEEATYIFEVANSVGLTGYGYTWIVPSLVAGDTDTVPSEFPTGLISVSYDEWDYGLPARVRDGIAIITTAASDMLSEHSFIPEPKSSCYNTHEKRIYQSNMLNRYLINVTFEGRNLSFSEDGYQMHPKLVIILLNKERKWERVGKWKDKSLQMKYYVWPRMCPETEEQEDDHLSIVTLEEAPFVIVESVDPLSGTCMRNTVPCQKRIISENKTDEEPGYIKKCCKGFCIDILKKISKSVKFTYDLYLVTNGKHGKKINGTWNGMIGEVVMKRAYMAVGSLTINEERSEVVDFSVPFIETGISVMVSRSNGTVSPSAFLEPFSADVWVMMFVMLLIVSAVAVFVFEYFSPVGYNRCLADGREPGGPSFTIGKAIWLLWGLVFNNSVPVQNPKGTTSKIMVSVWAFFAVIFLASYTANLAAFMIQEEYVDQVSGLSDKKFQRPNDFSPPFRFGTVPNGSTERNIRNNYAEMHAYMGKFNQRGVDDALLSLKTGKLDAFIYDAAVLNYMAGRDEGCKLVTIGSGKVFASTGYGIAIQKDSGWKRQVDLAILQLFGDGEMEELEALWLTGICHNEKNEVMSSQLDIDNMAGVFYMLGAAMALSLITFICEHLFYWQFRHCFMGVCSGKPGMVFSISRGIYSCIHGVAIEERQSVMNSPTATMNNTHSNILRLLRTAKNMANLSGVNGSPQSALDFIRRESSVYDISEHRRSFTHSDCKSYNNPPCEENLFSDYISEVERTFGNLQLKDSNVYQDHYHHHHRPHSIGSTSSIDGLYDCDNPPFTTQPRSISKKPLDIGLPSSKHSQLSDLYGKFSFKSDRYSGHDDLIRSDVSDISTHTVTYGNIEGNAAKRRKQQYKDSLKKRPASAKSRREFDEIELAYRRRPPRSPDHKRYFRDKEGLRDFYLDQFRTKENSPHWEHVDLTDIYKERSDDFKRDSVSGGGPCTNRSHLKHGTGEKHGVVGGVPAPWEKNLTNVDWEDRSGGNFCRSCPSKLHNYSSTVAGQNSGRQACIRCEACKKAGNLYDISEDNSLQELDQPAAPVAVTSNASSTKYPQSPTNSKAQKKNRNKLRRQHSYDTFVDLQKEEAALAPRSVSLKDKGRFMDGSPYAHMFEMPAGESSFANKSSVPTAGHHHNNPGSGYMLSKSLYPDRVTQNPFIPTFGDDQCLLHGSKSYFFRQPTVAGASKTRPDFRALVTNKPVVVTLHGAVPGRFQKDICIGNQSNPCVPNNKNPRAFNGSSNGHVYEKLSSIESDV
Summary of the method: as §1

[3] = biological target: GluN1/GluN2C NMDA receptor (Rattus norvegicus, UniProt P35439+Q00961); experiment: Two-electrode voltage-clamp recordings, Xenopus oocytes expressing GluN1/GluN2C; assay type: cell-based
Summary of the method: as §1

[4] = biological target: GluN1/GluN2D NMDA receptor (Rattus norvegicus, UniProt P35439+Q62645); experiment: Two-electrode voltage-clamp recordings, Xenopus oocytes expressing GluN1/GluN2D; assay type: cell-based
Sequence of GluN1/GluN2D NMDA receptor (Q62645 28-1323, other chains not shown): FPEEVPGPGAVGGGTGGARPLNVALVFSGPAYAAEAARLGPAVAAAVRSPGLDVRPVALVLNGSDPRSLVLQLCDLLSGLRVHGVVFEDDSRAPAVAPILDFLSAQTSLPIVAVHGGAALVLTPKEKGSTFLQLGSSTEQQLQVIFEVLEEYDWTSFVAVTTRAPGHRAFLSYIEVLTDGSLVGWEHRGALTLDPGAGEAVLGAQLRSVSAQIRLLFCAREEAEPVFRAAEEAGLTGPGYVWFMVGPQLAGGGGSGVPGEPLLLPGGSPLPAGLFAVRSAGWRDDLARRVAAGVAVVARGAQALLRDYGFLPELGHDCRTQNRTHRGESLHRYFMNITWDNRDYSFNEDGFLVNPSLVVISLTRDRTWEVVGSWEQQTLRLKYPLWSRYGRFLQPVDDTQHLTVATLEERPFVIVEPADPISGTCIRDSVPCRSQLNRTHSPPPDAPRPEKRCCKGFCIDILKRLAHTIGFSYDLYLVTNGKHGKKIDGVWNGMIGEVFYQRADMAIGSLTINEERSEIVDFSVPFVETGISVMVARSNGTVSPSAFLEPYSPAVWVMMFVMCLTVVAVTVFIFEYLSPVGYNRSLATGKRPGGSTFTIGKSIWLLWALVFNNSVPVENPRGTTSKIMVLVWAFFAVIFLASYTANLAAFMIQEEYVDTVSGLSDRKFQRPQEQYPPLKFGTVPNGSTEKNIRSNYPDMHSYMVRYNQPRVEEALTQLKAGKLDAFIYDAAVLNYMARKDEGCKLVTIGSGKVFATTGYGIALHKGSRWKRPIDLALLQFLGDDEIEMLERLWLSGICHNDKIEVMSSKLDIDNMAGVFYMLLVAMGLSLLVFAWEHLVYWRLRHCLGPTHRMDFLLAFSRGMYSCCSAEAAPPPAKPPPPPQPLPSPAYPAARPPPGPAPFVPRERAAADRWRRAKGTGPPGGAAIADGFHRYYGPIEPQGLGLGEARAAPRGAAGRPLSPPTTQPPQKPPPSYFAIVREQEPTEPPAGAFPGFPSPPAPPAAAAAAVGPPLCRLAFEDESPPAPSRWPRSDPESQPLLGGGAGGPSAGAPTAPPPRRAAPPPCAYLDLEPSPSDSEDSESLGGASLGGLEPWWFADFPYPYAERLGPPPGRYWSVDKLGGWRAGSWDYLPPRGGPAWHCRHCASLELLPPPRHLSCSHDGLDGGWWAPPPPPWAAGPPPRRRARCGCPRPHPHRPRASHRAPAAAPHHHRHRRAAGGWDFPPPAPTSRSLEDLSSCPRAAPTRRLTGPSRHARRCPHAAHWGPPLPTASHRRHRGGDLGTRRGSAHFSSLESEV
Summary of the method: as §1

native KA receptors [5] = conditions: rat synaptosomes, [3H]KA; earlier work, ref [36],[38],[39]; cited from earlier work
native AMPA receptors = experiment: Radioligand binding at native AMPA receptors; conditions: rat synaptosomes, [3H]AMPA; for IC50: read-out: AMPA IC50, native iGluRs (synaptosomes)
Summary of the method: (§2)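 Rat cortical synaptosomal membranes were labelled with 5 nM [3H]AMPA (AMPA), 5 nM [3H]KA (KA) or [3H]CGP39653 (NMDA). Test compound was run at 12–16 concentrations in triplicate, with three to six independent experiments. Cpm were fitted by nonlinear regression. Values are reported as pIC50 for AMPA and KA and as pKi for NMDA, each as mean with SEM.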

native KA receptors [6] = experiment: Radioligand binding at native KA receptors; conditions: rat synaptosomes, [3H]KA
Summary of the method: as §2

native NMDA receptors = experiment: Radioligand binding at native NMDA receptors; set-up: species or system rat; conditions: for NMDA pKi with SEM (in brackets) / Ki: rat synaptosomes, [3H]CGP-39653; for Ki: read-out: NMDA Ki, native iGluRs (synaptosomes)
Summary of the method: as §2

GluK1 = GluK1 (Rattus norvegicus, UniProt P22756); experiment: Radioligand binding at recombinant homomeric GluK1
Summary of the method: (§3)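 Membranes from sf9 cells expressing rat homomeric GluK1, GluK2 or GluK3 were incubated in 50 mM Tris-HCl, pH 7.1, for 2 h at 4 °C. Radioligand was [3H]-(S)-NF608 for GluK1 and [3H]kainic acid for GluK2 and GluK3. Samples were filtered on GF/B, washed twice with ice-cold buffer, dried for 1 h at 70 °C and counted by scintillation. Ki came from 12–16-point triplicate curves. Single-point % specific binding is mean ± SD of three experiments, at 10 μM test compound where stated.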

GluK2 = GluK2 (Rattus norvegicus, UniProt P42260); experiment: Radioligand binding at recombinant homomeric GluK2
Sequence of GluK2 (P42260 32-908): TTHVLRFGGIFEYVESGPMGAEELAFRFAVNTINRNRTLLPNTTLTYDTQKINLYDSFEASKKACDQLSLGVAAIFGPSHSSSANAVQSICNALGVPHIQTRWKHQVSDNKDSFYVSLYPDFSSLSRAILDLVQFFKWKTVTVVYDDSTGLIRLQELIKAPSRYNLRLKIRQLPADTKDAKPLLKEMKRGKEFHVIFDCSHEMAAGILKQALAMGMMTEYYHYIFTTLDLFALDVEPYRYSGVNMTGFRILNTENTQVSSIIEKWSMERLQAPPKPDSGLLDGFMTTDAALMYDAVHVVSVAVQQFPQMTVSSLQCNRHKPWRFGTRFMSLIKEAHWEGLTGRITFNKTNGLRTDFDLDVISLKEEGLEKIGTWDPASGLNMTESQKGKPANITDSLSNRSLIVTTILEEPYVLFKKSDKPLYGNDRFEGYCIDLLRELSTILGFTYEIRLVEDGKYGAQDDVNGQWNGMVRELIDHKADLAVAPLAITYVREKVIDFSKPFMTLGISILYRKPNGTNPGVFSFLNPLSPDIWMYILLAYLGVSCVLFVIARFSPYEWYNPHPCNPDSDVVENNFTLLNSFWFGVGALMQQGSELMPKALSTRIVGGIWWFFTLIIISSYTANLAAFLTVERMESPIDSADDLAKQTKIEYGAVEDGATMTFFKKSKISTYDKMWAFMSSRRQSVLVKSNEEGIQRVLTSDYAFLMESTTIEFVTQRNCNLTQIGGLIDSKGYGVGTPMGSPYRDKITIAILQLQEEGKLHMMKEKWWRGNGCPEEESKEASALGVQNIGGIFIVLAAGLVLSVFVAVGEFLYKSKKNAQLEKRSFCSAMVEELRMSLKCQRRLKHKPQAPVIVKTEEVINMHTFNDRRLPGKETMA
Summary of the method: as §3

GluK3 = GluK3 (Rattus norvegicus, UniProt P42264); experiment: Radioligand binding at recombinant homomeric GluK3
Summary of the method: as §3

[7] = biological target: GluN1/GluN2A NMDA receptor (Rattus norvegicus, UniProt Q00959); experiment: Two-electrode voltage-clamp recordings, Xenopus oocytes expressing GluN1/GluN2A; assay type: cell-based; conditions: two-electrode voltage-clamp
Summary of the method: as §1

Sequence of GluN1/GluN2A NMDA receptor (Rattus norvegicus, UniProt P35439+Q00959) (Q00959 23-1464, other chains not shown): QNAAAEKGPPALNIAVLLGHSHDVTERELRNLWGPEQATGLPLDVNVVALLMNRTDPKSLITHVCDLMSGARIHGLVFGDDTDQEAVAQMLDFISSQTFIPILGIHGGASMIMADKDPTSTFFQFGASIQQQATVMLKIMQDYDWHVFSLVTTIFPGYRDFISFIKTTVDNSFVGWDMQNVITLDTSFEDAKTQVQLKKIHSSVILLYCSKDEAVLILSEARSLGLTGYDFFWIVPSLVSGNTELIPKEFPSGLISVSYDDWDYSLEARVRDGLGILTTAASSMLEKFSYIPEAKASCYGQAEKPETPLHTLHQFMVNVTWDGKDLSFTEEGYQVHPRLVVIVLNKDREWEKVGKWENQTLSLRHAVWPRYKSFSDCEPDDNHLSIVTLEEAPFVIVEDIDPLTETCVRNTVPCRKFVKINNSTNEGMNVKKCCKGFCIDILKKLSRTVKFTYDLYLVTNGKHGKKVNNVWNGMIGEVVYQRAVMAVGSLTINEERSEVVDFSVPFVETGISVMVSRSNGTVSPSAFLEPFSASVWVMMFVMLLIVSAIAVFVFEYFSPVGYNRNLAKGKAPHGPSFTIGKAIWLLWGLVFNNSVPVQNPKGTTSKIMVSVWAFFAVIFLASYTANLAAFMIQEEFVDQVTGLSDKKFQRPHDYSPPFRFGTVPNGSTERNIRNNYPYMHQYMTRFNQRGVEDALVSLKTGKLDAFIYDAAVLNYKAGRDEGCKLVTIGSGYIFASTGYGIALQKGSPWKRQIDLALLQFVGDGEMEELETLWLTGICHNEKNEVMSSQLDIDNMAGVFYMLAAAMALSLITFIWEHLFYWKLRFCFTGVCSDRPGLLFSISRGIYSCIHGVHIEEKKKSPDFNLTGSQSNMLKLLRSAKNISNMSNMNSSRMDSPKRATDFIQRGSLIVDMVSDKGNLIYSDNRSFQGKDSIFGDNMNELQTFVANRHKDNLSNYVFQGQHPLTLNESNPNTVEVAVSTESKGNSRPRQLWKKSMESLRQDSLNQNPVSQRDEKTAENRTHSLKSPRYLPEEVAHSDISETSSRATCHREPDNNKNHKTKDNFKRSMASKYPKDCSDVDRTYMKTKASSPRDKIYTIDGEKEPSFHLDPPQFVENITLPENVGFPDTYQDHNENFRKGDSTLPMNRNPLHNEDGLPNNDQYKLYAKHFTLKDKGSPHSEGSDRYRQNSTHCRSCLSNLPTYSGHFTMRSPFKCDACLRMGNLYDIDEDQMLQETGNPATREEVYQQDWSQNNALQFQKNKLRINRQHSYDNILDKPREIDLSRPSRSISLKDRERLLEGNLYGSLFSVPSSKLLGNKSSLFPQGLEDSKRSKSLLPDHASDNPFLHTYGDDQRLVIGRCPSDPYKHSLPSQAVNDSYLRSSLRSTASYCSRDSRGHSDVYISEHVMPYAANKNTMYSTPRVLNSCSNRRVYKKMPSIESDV

| IC50 [1] | IC50 [2] | IC50 [3] | IC50 [4] | Compound | KA (IC50), native iGluRs (native KA receptors [5]) | IC50 (native AMPA receptors) | KA IC50, native iGluRs (synaptosomes) (native KA receptors [6]) | NMDA pKi with SEM (in brackets) (native NMDA receptors) | Ki (native NMDA receptors) | Ki (GluK1) | Ki (GluK2) | Ki (GluK3) | selectivity for GluN1/2A over GluN1/2B and GluN1/2C [7] | selectivity for GluN1/2A over GluN1/2D [7] | AMPA pIC50 with SEM (in brackets) (native AMPA receptors) | KA pIC50 with SEM (in brackets) (native KA receptors [6]) | increase in affinity for native NMDA receptors (native NMDA receptors; compared to 4a) | selectivity/preference for NMDA receptors over AMPA and KA receptors (native NMDA receptors; native receptors) |
| --- | --- | --- | --- | --- | --- | --- | --- | --- | --- | --- | --- | --- | --- | --- | --- | --- | --- | --- |
| 11.8 ± 0.23 µM | 34.5 ± 0.97 µM | 91.2 ± 2.6 µM | > 100 µM | Cl.O=C(O)c1cccc([C@H]2CCN[C@@H]2C(=O)O)c1 [4a, (2S,3R)-3-(3-Carboxyphenyl)pyrrolidine-2-carboxylic acid hydrochloride] | 22 µM |  |  |  |  |  |  |  |  |  |  |  |  |  |
|  |  |  |  | Cl.O=C(O)c1cc([C@H]2CCN[C@@H]2C(=O)O)ccc1Br [4f, (2S,3R)-3-(4-Bromo-3-carboxyphenyl)pyrrolidine-2-carboxylic acid hydrochloride] | >100 µM |  |  |  |  |  |  |  |  |  |  |  |  |  |
| 0.75 ± 0.03 µM | 4.24 ± 0.13 µM | 5.17 ± 0.12 µM | 24.3 ± 1.46 µM | O=C(O)c1ccc([C@H]2CCN[C@@H]2C(=O)O)cc1C(=O)O [4h, 4-((2S,3R)-2-Carboxypyrrolidin-3-yl)phthalic acid tri sodium salt] |  | > 100 µM | >100 µM | 5.88 ± 0.06 | 1.3 µM | > 100 µM | > 100 µM | > 100 µM | 6 to 10 fold | 32 to 34 fold |  |  |  |  |

| Compound | IC50 [1] | IC50 [2] | IC50 [3] | IC50 [4] | KA (IC50), native iGluRs (native KA receptors [5]) | IC50 (native AMPA receptors) | KA IC50, native iGluRs (synaptosomes) (native KA receptors [6]) | NMDA pKi with SEM (in brackets) (native NMDA receptors) | Ki (native NMDA receptors) | Ki (GluK1) | Ki (GluK2) | Ki (GluK3) | selectivity for GluN1/2A over GluN1/2B and GluN1/2C [7] | selectivity for GluN1/2A over GluN1/2D [7] | AMPA pIC50 with SEM (in brackets) (native AMPA receptors) | KA pIC50 with SEM (in brackets) (native KA receptors [6]) | increase in affinity for native NMDA receptors (native NMDA receptors; compared to 4a) | selectivity/preference for NMDA receptors over AMPA and KA receptors (native NMDA receptors; native receptors) |
| --- | --- | --- | --- | --- | --- | --- | --- | --- | --- | --- | --- | --- | --- | --- | --- | --- | --- | --- |
| Cl.O=C(O)c1cc(C(=O)O)cc([C@H]2CCN[C@@H]2C(=O)O)c1 [5c, 5-((2S,3R)-2-Carboxypyrrolidin-3-yl)isophthalic acid hydrochloride] | 0.63 ± 0.01 µM | 4.37 ± 0.17 µM | 6.27 ± 0.13 µM | 21.2 ± 0.37 µM |  | 36 µM | 63 µM | 6.32 ± 0.03 | 0.48 µM | 12.5 ± 1.7 µM | > 100 µM | 15.7 ± 3.1 µM | 6 to 10 fold | 32 to 34 fold | 4.45 ± 0.04 | 4.21 ± 0.05 | 9 fold | 75 fold |
